Laboratory results as given in ChEMBL document CHEMBL1177827, “Discovery of novel 1H-imidazol-2-yl-pyrimidine-4,6-diamines as potential antimalarials” (Bioorg Med Chem Lett, 2010).
pEC50: −log10 of the molar value. ≈ marks a conversion by molar mass, not a printed value.

What was measured:
Plasmodium falciparum [1] = test: Antimalarial activity Plasmodium falciparum 3D7; format: functional, organism-based
Procedure, shortened: (§1)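 P. falciparum-infected human red blood cell proliferation assay, with SYBR Green staining as the read-out of parasite growth. EC50 is the mean of two experiments. Each plate carries mefloquine, sulfadoxine and artemisinin as internal standards.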

[2] = Metabolic stability in rat microsomes assessed as extraction ratio; format: ADME, Microsome
[3] = Metabolic stability in mouse microsomes assessed as extraction ratio; format: ADME, Microsome
[4] = Metabolic stability in human microsomes assessed as extraction ratio; format: ADME, Microsome
[5] = Thermodynamic solubility at pH 6.8; format: physicochemical; details: buffer
Procedure, shortened: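 Thermodynamic solubility measured at pH 6.8, reported in […].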

Plasmodium falciparum [6] = test: Antimalarial activity Plasmodium falciparum 3BAG; format: functional, organism-based; procedure, shortened: as §1
Plasmodium falciparum [7] = test: Antimalarial activity Plasmodium falciparum CAMP R; format: functional, organism-based; details: CampR; procedure, shortened: as §1
Plasmodium falciparum [8] = test: Antimalarial activity Plasmodium falciparum C188; format: functional, organism-based; procedure, shortened: as §1
Plasmodium falciparum [9] = test: Antimalarial activity Plasmodium falciparum D10; format: functional, organism-based; procedure, shortened: as §1
Plasmodium falciparum [10] = test: Antimalarial activity Plasmodium falciparum D6; format: functional, organism-based; procedure, shortened: as §1
Plasmodium falciparum [11] = test: Antimalarial activity Plasmodium falciparum Dd2; format: functional, organism-based; procedure, shortened: as §1
Plasmodium falciparum [12] = test: Antimalarial activity Plasmodium falciparum FcB1; format: functional, organism-based; details: FcB1/Columbia; procedure, shortened: as §1
Plasmodium falciparum [13] = test: Antimalarial activity Plasmodium falciparum FCR3; format: functional, organism-based; details: FCR-3/Gambia; procedure, shortened: as §1
Plasmodium falciparum [14] = test: Antimalarial activity Plasmodium falciparum 7G8; format: functional, organism-based; procedure, shortened: as §1
Plasmodium falciparum [15] = test: Antimalarial activity Plasmodium falciparum HB3; format: functional, organism-based; procedure, shortened: as §1
Plasmodium falciparum [16] = test: Antimalarial activity Plasmodium falciparum K1; format: functional, organism-based; procedure, shortened: as §1
Plasmodium falciparum [17] = test: Antimalarial activity Plasmodium falciparum NF54; format: functional, organism-based; procedure, shortened: as §1
Plasmodium falciparum [18] = test: Antimalarial activity Plasmodium falciparum TM91C235; format: functional, organism-based; procedure, shortened: as §1
Plasmodium falciparum [19] = test: Antimalarial activity Plasmodium falciparum W2; format: functional, organism-based; procedure, shortened: as §1
[20] = AUC (0 to infinity) in mouse; format: ADME, organism-based; parameters: time infinity; details: plasma
[21] = Cmax in mouse; format: ADME, organism-based; details: in vivo
[22] = Half life in mouse; format: ADME, organism-based; details: in vivo
[23] = Oral bioavailability in mouse; format: ADME, organism-based; details: in vivo

## Cc1nc(Nc2ccc(OC(F)(F)F)cc2)cc(Nc2nccn2-c2cccc(C(=O)NCCN3CCCC3)c2)n1
Plasmodium falciparum [1]
  pEC50: 6.77

## FC(F)(F)Oc1ccc(Nc2cc(Nc3nccn3-c3cc(N4CCC(N5CCOCC5)CC4)cc(C(F)(F)F)c3)ncn2)cc1
Plasmodium falciparum [1]
  pEC50: 7.06

## Cc1nc(Nc2ccc(OC(F)(F)F)cc2)cc(Nc2nccn2-c2cccc(C(=O)NCCN3CCOCC3)c2)n1
Plasmodium falciparum [1]
  pEC50: 7.16
[2]
  hepatic extraction ratio: 0.243
[3]
  hepatic extraction ratio: < 0.17
[4]
  hepatic extraction ratio: < 0.42
[5]
  solubility thermodynamic: 90 µg/mL (≈ 154 µM)

## FC(F)(F)Oc1ccc(Nc2nc(Nc3nccn3-c3cccc(C(F)(F)F)c3)c3ccccc3n2)cc1
Plasmodium falciparum [1]
  pEC50: 6.25

## CC(C)Oc1nc(Nc2ccc(OC(F)(F)F)cc2)cc(Nc2nccn2-c2cccc(C(F)(F)F)c2)n1
Plasmodium falciparum [1]
  pEC50: 7.22

## O=C(NCCN1CCOCC1)c1cccc(-n2ccnc2Nc2cc(Nc3ccc(OC(F)(F)F)cc3)ncn2)c1
Plasmodium falciparum [1]
  pEC50: 6.60

## FC(F)(F)Oc1ccc(Nc2cc(Nc3nccn3-c3cccc(C(F)(F)F)c3)nc(Oc3ccccc3)n2)cc1
Plasmodium falciparum [1]
  pEC50: 6.94

## CN1CCN(c2nc(Nc3ccc(OC(F)(F)F)cc3)cc(Nc3nccn3-c3cccc(C(F)(F)F)c3)n2)CC1
Plasmodium falciparum [1]
  pEC50: 7.47
Plasmodium falciparum [6]
  pEC50: 7.22
Plasmodium falciparum [7]
  pEC50: 7.30
Plasmodium falciparum [8]
  pEC50: 6.85
Plasmodium falciparum [9]
  pEC50: 7.82
Plasmodium falciparum [10]
  pEC50: 7.30
Plasmodium falciparum [11]
  pEC50: 7.15
Plasmodium falciparum [12]
  pEC50: 7.30
Plasmodium falciparum [13]
  pEC50: 6.86
Plasmodium falciparum [14]
  pEC50: 7.02
Plasmodium falciparum [15]
  pEC50: 7.34
Plasmodium falciparum [16]
  pEC50: 7.06
Plasmodium falciparum [17]
  pEC50: 7.48
Plasmodium falciparum [18]
  pEC50: 7.24
Plasmodium falciparum [19]
  pEC50: 6.92
[2]
  hepatic extraction ratio: 0.264
[3]
  hepatic extraction ratio: < 0.17
[4]
  hepatic extraction ratio: < 0.28
[5]
  solubility thermodynamic: 40 µg/mL (≈ 69.1 µM)
[20]
  AUC(0-inf): 14.2 µM·h
[21]
  Cmax: 946 nM
[22]
  half-life: 12 h
[23]
  bioavailability: 30%

## COc1nc(Nc2ccc(OC(F)(F)F)cc2)cc(Nc2nccn2-c2cccc(C(F)(F)F)c2)n1
Plasmodium falciparum [1]
  pEC50: 6.72

## Cc1nc(Nc2ccc(OC(F)(F)F)cc2)cc(Nc2nccn2-c2cccc(C(=O)N3CCN(CCO)CC3)c2)n1
Plasmodium falciparum [1]
  pEC50: 6.11

## FC(F)(F)Oc1ccc(Nc2cc(Nc3nccn3-c3cc(NCCN4CCOCC4)cc(C(F)(F)F)c3)ncn2)cc1
Plasmodium falciparum [1]
  pEC50: 7.06

## FC(F)(F)Oc1ccc(Nc2cc(Nc3nccn3-c3cc(Br)cc(C(F)(F)F)c3)ncn2)cc1
Plasmodium falciparum [1]
  pEC50: 6.65

## FC(F)(F)Oc1ccc(Nc2cc(Nc3nccn3-c3cccc(C(F)(F)F)c3)nc(-c3ccccc3)n2)cc1
Plasmodium falciparum [1]
  pEC50: 7.13

## OC(c1cc(C(F)(F)F)nc2c(C(F)(F)F)cccc12)C1CCCCN1 (stereo not given) [MEFLOQUINE]
Plasmodium falciparum [1]
  pEC50: 7.70

## COc1ncnc(NS(=O)(=O)c2ccc(N)cc2)c1OC [SULFADOXINE]
Plasmodium falciparum [1]
  pEC50: 7.52

## C[C@@H]1CC[C@H]2[C@@H](C)C(=O)O[C@@H]3O[C@@]4(C)CC[C@@H]1[C@]32OO4 [ARTEMISININ]
Plasmodium falciparum [1]
  pEC50: 8.00

## CSc1nc(Nc2ccc(OC(F)(F)F)cc2)cc(Nc2nccn2-c2cccc(C(F)(F)F)c2)n1
Plasmodium falciparum [1]
  pEC50: 6.97

## FC(F)(F)Oc1ccc(Nc2nccc(Nc3nccn3-c3cccc(C(F)(F)F)c3)n2)cc1
Plasmodium falciparum [1]
  pEC50: 6.36

## CCN(CC)CCNC(=O)c1cccc(-n2ccnc2Nc2cc(Nc3ccc(OC(F)(F)F)cc3)nc(C)n2)c1
Plasmodium falciparum [1]
  pEC50: 7.34
[2]
  hepatic extraction ratio: 0.367
[3]
  hepatic extraction ratio: < 0.17
[4]
  hepatic extraction ratio: < 0.31
[5]
  solubility thermodynamic: 80 µg/mL (≈ 141 µM)

## FC(F)(F)Oc1ccc(Nc2cc(Nc3nccn3-c3cccc(C(F)(F)F)c3)ncn2)cc1
Plasmodium falciparum [1]
  pEC50: 6.36

## Cc1nc(Nc2ccc(OC(F)(F)F)cc2)cc(Nc2nccn2-c2cccc(C(=O)NCCCN3CCOCC3)c2)n1
Plasmodium falciparum [1]
  pEC50: 7.17

## Cc1nc(Nc2ccc(OC(F)(F)F)cc2)cc(Nc2nccn2-c2cccc(C(=O)NCCc3c[nH]cn3)c2)n1
Plasmodium falciparum [1]
  pEC50: 6.09

## FC(F)(F)Oc1ccc(Nc2cc(Nc3nccn3-c3cc(N4CCC(N5CCCC5)CC4)cc(C(F)(F)F)c3)ncn2)cc1
Plasmodium falciparum [1]
  pEC50: 7.04

## CN1CCN(CCNc2cc(-n3ccnc3Nc3cc(Nc4ccc(OC(F)(F)F)cc4)ncn3)cc(C(F)(F)F)c2)CC1
Plasmodium falciparum [1]
  pEC50: 7.04

## Nc1nc(Nc2ccc(OC(F)(F)F)cc2)cc(Nc2nccn2-c2cccc(C(F)(F)F)c2)n1
Plasmodium falciparum [1]
  pEC50: 7.31

## FC(F)(F)Oc1ccc(Oc2cc(Nc3nccn3-c3cccc(C(F)(F)F)c3)ncn2)cc1
Plasmodium falciparum [1]
  pEC50: 5.37

## FC(F)(F)Oc1ccc(Nc2cc(Nc3nccn3-c3cccc(C(F)(F)F)c3)nc(NCCN3CCOCC3)n2)cc1
Plasmodium falciparum [1]
  pEC50: 7.28

## FC(F)(F)Oc1ccc(Nc2cc(Nc3nccn3-c3cccc(C(F)(F)F)c3)nc(C(F)(F)F)n2)cc1
Plasmodium falciparum [1]
  pEC50: 6.45

## FC(F)(F)Oc1ccc(Nc2cc(Nc3nccn3-c3cccc(C(F)(F)F)c3)nc(N3CCOCC3)n2)cc1
Plasmodium falciparum [1]
  pEC50: 6.95

## CS(=O)(=O)c1nc(Nc2ccc(OC(F)(F)F)cc2)cc(Nc2nccn2-c2cccc(C(F)(F)F)c2)n1
Plasmodium falciparum [1]
  pEC50: 6.54

## Cc1c(Nc2ccc(OC(F)(F)F)cc2)ncnc1Nc1nccn1-c1cccc(C(F)(F)F)c1
Plasmodium falciparum [1]
  pEC50: 5.33

## O=C(NCCc1c[nH]cn1)c1cccc(-n2ccnc2Nc2cc(Nc3ccc(OC(F)(F)F)cc3)ncn2)c1
Plasmodium falciparum [1]
  pEC50: 5.75

## OCCN1CCN(c2cc(-n3ccnc3Nc3cc(Nc4ccc(OC(F)(F)F)cc4)ncn3)cc(C(F)(F)F)c2)CC1
Plasmodium falciparum [1]
  pEC50: 6.76

## Oc1nc(Nc2ccc(OC(F)(F)F)cc2)cc(Nc2nccn2-c2cccc(C(F)(F)F)c2)n1
Plasmodium falciparum [1]
  pEC50: 5.26

## Cc1nc(Nc2ccc(OC(F)(F)F)cc2)cc(Nc2nccn2-c2cccc(C(F)(F)F)c2)n1
Plasmodium falciparum [1]
  pEC50: 6.94

## FC(F)(F)Oc1ccc(Nc2ccnc(Nc3nccn3-c3cccc(C(F)(F)F)c3)n2)cc1
Plasmodium falciparum [1]
  pEC50: 6.57

## FC(F)(F)Oc1ccc(Nc2ncnc(Nc3nccn3-c3cccc(C(F)(F)F)c3)n2)cc1
Plasmodium falciparum [1]
  pEC50: 5.88

## CN(c1cc(Nc2ccc(OC(F)(F)F)cc2)ncn1)c1nccn1-c1cccc(C(F)(F)F)c1
Plasmodium falciparum [1]
  pEC50: 5.42

## CCN1CCCC1CNC(=O)c1cccc(-n2ccnc2Nc2cc(Nc3ccc(OC(F)(F)F)cc3)nc(C)n2)c1 (stereo not given)
Plasmodium falciparum [1]
  pEC50: 7.22
[2]
  hepatic extraction ratio: 0.275
[3]
  hepatic extraction ratio: < 0.17
[5]
  solubility thermodynamic: 89 µg/mL (≈ 153 µM)

## Cc1nc(Nc2ccc(OC(F)(F)F)cc2)cc(Nc2nccn2-c2cccc(C(=O)NCCCN3CCN(C)CC3)c2)n1
Plasmodium falciparum [1]
  pEC50: 6.62

## CNc1nc(Nc2ccc(OC(F)(F)F)cc2)cc(Nc2nccn2-c2cccc(C(F)(F)F)c2)n1
Plasmodium falciparum [1]
  pEC50: 7.27

## Cc1nc(Nc2ccc(OC(F)(F)F)cc2)cc(Nc2nccn2-c2cccc(C(=O)NCCCN3CCCC3)c2)n1
Plasmodium falciparum [1]
  pEC50: 6.65

## CN1CCN(c2cc(-n3ccnc3Nc3cc(Nc4ccc(OC(F)(F)F)cc4)ncn3)cc(C(F)(F)F)c2)CC1
Plasmodium falciparum [1]
  pEC50: 7.19

## CN1CCN(C2CCN(c3cc(-n4ccnc4Nc4cc(Nc5ccc(OC(F)(F)F)cc5)ncn4)cc(C(F)(F)F)c3)CC2)CC1
Plasmodium falciparum [1]
  pEC50: 7.05
[4]
  hepatic extraction ratio: 0.316
[5]
  solubility thermodynamic: 110 µg/mL (≈ 166 µM)

## FC(F)(F)Oc1ccc(Nc2cc(Nc3nccn3-c3cc(N4CCOCC4)cc(C(F)(F)F)c3)ncn2)cc1
Plasmodium falciparum [1]
  pEC50: 6.27
